According to ChEMBL document CHEMBL3243955, “A novel synthesis and biological activity of several 5-halo-5'-amino analogues of deoxyribopyrimidine nucleosides” (J Med Chem, 1978):
The source made the active and inactive calls. No cut-off for these calls is given here.

How the values were obtained:
Human alphaherpesvirus 1 [1] = assay: Antiviral activity against HSV1 CL101 infected in African green monkey Vero cells assessed as plaque forming unit at 50 uM after 40 hrs relative to control; assay type: functional; conditions: Human alphaherpesvirus 1, CL101, Vero
Outline: (§1)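 After 1 h adsorption at 37 °C, the inoculum was removed and cells washed with PBS. Compound was added in serum-supplemented medium and cultures incubated 40 h at 37 °C. Virus was released by one freeze–thaw and titrated by plaque assay on Vero cells. Percent inhibition was pfu relative to drug-free cultures.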

[2] = (§2) Cytotoxicity against African green monkey Vero cells at 50 uM after 3 days by haemocytometry; assay type: cell-based; conditions: chlorocebus sabaeus, Vero cells; read-out: INH
Outline: (§3)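 Uninfected Vero cells were seeded at 0.1 confluency in Dulbecco's medium with 10% fetal calf serum and incubated 1 day at 37 °C in 5% CO2. Compound was then added in growth medium. Duplicate flasks were harvested at once and then daily for 3 days by trypsin (0.125%)/EDTA (0.02%) for 15 min at 37 °C, dispersed, and stained with trypan blue. Cells were counted by haemocytometer.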

CCRF S-180 [3] = assay: Cytotoxicity against mouse S180 cells at 50 uM after 18 to 42 hrs relative to control; assay type: functional
Outline: (§4)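 Mouse sarcoma 180 suspension cultures in Fischer's medium with 10% horse serum, 37 °C, humidified 5% CO2 (generation time ~18 h). Compound was added to exponential-phase cells at ~2 × 10⁴ cells/mL. Increase in cell number was measured after 18 and 42 h. Percent inhibition was calculated relative to drug-free control.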

Human alphaherpesvirus 1 [4] = assay: Antiviral activity against HSV1 CL101 infected in African green monkey Vero cells assessed as plaque forming unit at 400 uM after 40 hrs relative to control; assay type: functional; conditions: Human alphaherpesvirus 1, CL101, Vero; outline: as §1
Vero [5] = assay: (§5) Cytotoxicity against African green monkey Vero cells at 400 uM after 3 days by haemocytometry; assay type: cell-based; conditions: chlorocebus sabaeus, vero, 72 h, 400 µM; outline: as §3
CCRF S-180 [6] = assay: Cytotoxicity against mouse S180 cells at 400 uM after 18 to 42 hrs relative to control; assay type: functional; outline: as §4
Human alphaherpesvirus 1 [7] = assay: Antiviral activity against HSV1 CL101 infected in African green monkey Vero cells assessed as plaque forming unit at 1 uM after 40 hrs relative to control; assay type: functional, organism-based; outline: as §1
[8] = as §5; assay type: cell-based; conditions: chlorocebus sabaeus, Vero cells; read-out: INH; outline: as §3
Vero [9] = assay: Cytotoxicity against African green monkey Vero cells at 1 uM after 3 days by haemocytometry; assay type: cell-based; conditions: chlorocebus sabaeus, 72 h; outline: as §3
CCRF S-180 [10] = assay: Cytotoxicity against mouse S180 cells at 1 uM after 18 to 42 hrs relative to control; assay type: functional; outline: as §4
Vero [11] = assay: Cytotoxicity against African green monkey Vero cells at 1600 uM after 3 days by haemocytometry; assay type: cell-based; conditions: chlorocebus sabaeus, 72 h; outline: as §3
CCRF S-180 [12] = assay: Cytotoxicity against mouse S180 cells at 1600 uM after 18 to 42 hrs relative to control; assay type: functional, cell-based; outline: as §4
Human alphaherpesvirus 1 [13] = assay: Antiviral activity against HSV1 CL101 infected in African green monkey Vero cells assessed as plaque forming unit at 200 uM after 40 hrs relative to control; assay type: functional; conditions: Human alphaherpesvirus 1, CL101, Vero; outline: as §1
Vero [14] = assay: Cytotoxicity against African green monkey Vero cells at 200 uM after 3 days by haemocytometry; assay type: cell-based; conditions: chlorocebus sabaeus, 72 h
CCRF S-180 [15] = assay: Cytotoxicity against mouse S180 cells at 200 uM after 18 to 42 hrs relative to control; assay type: functional, cell-based; outline: as §4
Vero [16] = assay: as §2; assay type: cell-based; conditions: chlorocebus sabaeus, vero, 72 h, 50 µM; outline: as §3
Vero [17] = assay: Cytotoxicity against African green monkey Vero cells at 800 uM after 3 days by haemocytometry; assay type: cell-based; conditions: chlorocebus sabaeus, 72 h; outline: as §3
[18] = Cytotoxicity against African green monkey Vero cells at 0.1 uM after 3 days by haemocytometry; assay type: cell-based; conditions: chlorocebus sabaeus, read-out: INH; outline: as §3
Vero [19] = assay: Cytotoxicity against African green monkey Vero cells at 0.01 uM after 3 days by haemocytometry; assay type: cell-based; conditions: chlorocebus sabaeus, 72 h; outline: as §3
CCRF S-180 [20] = assay: Cytotoxicity against mouse S180 cells at 0.1 uM after 18 to 42 hrs relative to control; assay type: functional; outline: as §4
CCRF S-180 [21] = assay: Cytotoxicity against mouse S180 cells at 0.01 after 18 to 42 hrs relative to control; assay type: functional; outline: as §4

`O=c1[nH]c(=O)n([C@H]2C[C@H](O)[C@@H](CO)O2)cc1I` [IDOXURIDINE] gave an inhibition at 50 µM (Human alphaherpesvirus 1 [1]) of 99.5%, a cytotoxicity at 72 h, 50 µM [2] of 100% and an inhibition at 50 µM (CCRF S-180 [3]) of 100%.

In the case of `NC[C@H]1O[C@@H](n2cc(Cl)c(O)nc2=O)C[C@@H]1O`, the inhibition at 400 µM (Human alphaherpesvirus 1 [4]) is reported as 74.3%, the Activity (Vero [5]) is reported as “Non-toxic” and the inhibition (CCRF S-180 [6]) is reported as “inactive”.

For `NC[C@H]1O[C@@H](n2cc(F)c(=O)[nH]c2=O)C[C@@H]1O`, the inhibition at 400 µM (Human alphaherpesvirus 1 [4]) was 85.6%, the inhibition (Human alphaherpesvirus 1 [7]) was “inactive” and the cytotoxicity at 72 h, 400 µM [8] was 100%. For the same compound, the Activity (Vero [9]) was “Non-toxic”, the inhibition at 400 µM (CCRF S-180 [6]) was 100% and the inhibition at 1 µM (CCRF S-180 [10]) was 100%.

With `NC[C@H]1O[C@@H](n2cc(I)c(N)nc2=O)C[C@@H]1O` the inhibition at 400 µM (Human alphaherpesvirus 1 [4]) was 92.8%, the Activity (Vero [5]) was “Non-toxic” and the Activity (Vero [11]) was “Non-toxic”. For the same compound, the inhibition (CCRF S-180 [6]) was “inactive” and the inhibition (CCRF S-180 [12]) was “inactive”.

For `[N-]=[N+]=NC[C@H]1O[C@@H](n2cc(I)c(N)nc2=O)C[C@@H]1O`, the inhibition at 200 µM (Human alphaherpesvirus 1 [13]) was 37.5%, the Activity (Vero [14]) was “Non-toxic” and the inhibition (CCRF S-180 [15]) was “inactive”.

For `Nc1nc(=O)n([C@H]2C[C@H](O)[C@@H](CO)O2)cc1I` [IBACITABINE], the inhibition at 50 µM (Human alphaherpesvirus 1 [1]) was 99.5%, the Activity (Vero [16]) was “Non-toxic” and the Activity (Vero [17]) was “Non-toxic”.

Work on `O=c1[nH]c(=O)n([C@H]2C[C@H](O)[C@@H](CO)O2)cc1F` [FLOXURIDINE] yielded an inhibition at 400 µM (Human alphaherpesvirus 1 [4]) of 84.3%, a cytotoxicity at 72 h, 400 µM [8] of 100% and a cytotoxicity at 72 h, 0.1 µM [18] of 100%. For the same compound, the Activity (Vero [19]) was “Non-toxic”, the inhibition at 400 µM (CCRF S-180 [6]) was 100% and the inhibition at 0.1 µM (CCRF S-180 [20]) was 100%. For the same compound, the “inhibition (INH)” value (CCRF S-180 [21]) was 100%.

In the case of `NC[C@H]1O[C@@H](n2cc(Br)c(O)nc2=O)C[C@@H]1O`, the inhibition at 200 µM (Human alphaherpesvirus 1 [13]) is reported as 86.2%, the Activity (Vero [14]) is reported as “Non-toxic” and the inhibition (CCRF S-180 [15]) is reported as “inactive”.

With `[N-]=[N+]=NC[C@H]1O[C@@H](n2cc(F)c(O)nc2=O)C[C@@H]1O` the inhibition at 400 µM (Human alphaherpesvirus 1 [4]) was 5%, the cytotoxicity at 72 h, 400 µM [8] was 100% and the inhibition at 400 µM (CCRF S-180 [6]) was 100%.
